Test results from ChEMBL document CHEMBL1122418, “Synthesis of 3-hydroxy-3-cyclohexylbutyric acid derivatives. 2. Cyclic analogues of mevalonic acid” (1983).

Legend:
Type in all cases: functional
[1] = species: Rattus norvegicus; assay: Percent inhibition of [14C]acetate incorporation into cholesterol, after incubation with rat liver slices at 5x10E-4 M concentration
How it was run: (§1)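 Rat liver slices (250 mg) incubated in 4 mL Krebs-Ringer bicarbonate buffer, pH 7.4, with 4 mM [2-14C]acetate, with or without test compound; label recovered in CO2, long-chain fatty acids and cholesterol measured and inhibition calculated against untreated slices. Values are arithmetic means of three determinations.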

[2] = species: Rattus norvegicus; assay: Percent inhibition of [14C]acetate incorporation into CO2, after incubation with rat liver slices at 5x10E-4 M concentration; how it was run: as §1
[3] = species: Rattus norvegicus; assay: Percent inhibition of [14C]acetate incorporation into long-chain fatty acids, after incubation with rat liver slices at 5x10E-4 M concentration; how it was run: as §1
[4] = species: Rattus norvegicus; assay: Percent inhibition of [14C]acetate incorporation into cholesterol, after incubation with rat liver slices at 5x10E-3 M concentration; how it was run: as §1
[5] = species: Rattus norvegicus; assay: Percent inhibition of [14C]acetate incorporation into CO2, after incubation with rat liver slices at 5x10E-3 M concentration; how it was run: as §1
[6] = species: Rattus norvegicus; assay: Percent inhibition of [14C]acetate incorporation into long-chain fatty acids, after incubation with rat liver slices at 5x10E-3 M concentration; how it was run: as §1

Row | Structure (SMILES) | inhibition at 500 µM [1] [%] | inhibition at 500 µM [2] [%] | inhibition at 500 µM [3] [%] | inhibition at 5000 µM [4] [%] | inhibition at 5000 µM [5] [%] | inhibition at 5000 µM [6] [%]
1 | CO[C@H]1CCCC[C@H]1C(C)(O)CC(=O)O (some centres undefined) | 25 | 39 | 57 | – | – | –
2 | CC1CC(=O)O[C@H]2CCCC[C@@H]12 (some centres undefined) | 10 | 10 | 10 | 39 | 24 | 62
3 | CC1(O)CC(=O)O[C@H]2CCCC[C@H]21 (some centres undefined) | 10 | 10 | 10 | 22 | 37 | 47
4 | CC(O)(CC(=O)O)[C@@H]1CCCC[C@@H]1O (some centres undefined) | 10 | 10 | 10 | 50 | 62 | 68
5 | CC(O)(CC(=O)O)C1CCCCC1 (centres undefined) [CYCLOBUTOIC ACID] | 32 | 62 | 72 | – | – | –
